The values that follow come from paper PMC13647048 (Zoological Research, 2026).

The test system of experiment [1] is CLP-induced septic BALB/c mice. As to the kind of experiment: CLP-induced sepsis in mice. Format: in vivo, mouse. In short, it runs like this:
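Male BALB/c mice, eight weeks old, 18–25 g, acclimatized 3 days, then anesthetized with xylazine 8 mg/kg plus ketamine 100 mg/kg. CLP was done under aseptic conditions; sham mice had the same surgery without CLP. Within 1 h post-surgery mice got test compound 5 mg/kg, DXM 10 mg/kg or 0.9% saline i.p. Survival was followed 72 h and clinical scoring done at 24 h. A separate cohort gave blood and organs at 12 h for cytokines.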

For experiment [2], the system named is Escherichia coli ATCC 25922. As to the kind of experiment: MIC, two-fold dilution, E. coli. Format: cell-based. To be noted: meropenem as positive control, E. coli ATCC 25922.
For experiment [3], the system named is E. coli ATCC 25922. As to the kind of experiment: Time-kill assay. To be noted: meropenem 0.015 μmol/L; not completely eradicated within this time; n=3. In kind it is cell-based, Escherichia coli. An outline of the steps:
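E. coli ATCC 25922 was exposed to test compound at several concentrations and sampled over incubation time. Viable CFU were counted by the spread plate method. Normal saline served as negative control and meropenem as positive control.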

The mark [4] stands for this setting: serum and lung, HR-CATH2 5 mg/kg or DXM 10 mg/kg i.p., 12 h post-surgery.

`C[C@@H]1C[C@H]2[C@@H]3CCC4=CC(=O)C=C[C@]4(C)[C@@]3(F)[C@@H](O)C[C@]2(C)[C@@]1(O)C(=O)CO` [DXM, dexamethasone]: in experiment [1] (24 h after CLP, DXM 10 mg/kg i.p.), the Clinical scores entry is reported as “reduced clinical scores”. Besides, the Survival result in experiment [1] (72 h after CLP, DXM 10 mg/kg i.p., n=10 per group) was “markedly improved survival”. In addition, the Histopathological tissue injury result in experiment [1] (lung, kidney, liver, H&E, HR-CATH2 5 mg/kg or DXM 10 mg/kg i.p. at 1 h after CLP, 12 h post-surgery) is “significantly alleviated tissue injury”. The MPO activity entry in experiment [1] (lung, HR-CATH2 5 mg/kg or DXM 10 mg/kg i.p., 12 h post-surgery) is recorded as “significantly attenuated”. Moreover, in experiment [1] (setting [4]), the IL-1β concentration result is reported as “significantly attenuated”, the IL-6 concentration result is on record as “significantly attenuated”, the MCP-1 concentration entry is “significantly attenuated” and the TNF-α concentration result was “significantly attenuated”.

Regarding `C[C@@H](O)[C@H]1C(=O)N2C(C(=O)O)=C(S[C@@H]3CN[C@H](C(=O)N(C)C)C3)[C@H](C)[C@H]12` [meropenem], the “MIC (positive control)” value in experiment [2] turned out to be 0.015 mol/L. Also, the “Time to complete eradication of E. coli” value in experiment [3] was > 180 min.
